Experiments:
MCF7 [1] = assay: Antiproliferative activity against human MCF7 cells assessed as cell growth inhibition at 100 uM by MTT assay relative to control; assay type: functional; settings: read-out: GI
Summary of the method: (§1)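 Five human lines (MCF-7, HeLa, A549, PC-3, Panc-1) exposed to a single 100 μM concentration. Viability read by MTT. Results expressed as […] versus untreated control cells.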

HeLa [2] = assay: Antiproliferative activity against human HeLa cells assessed as cell growth inhibition at 100 uM by MTT assay relative to control; assay type: functional; settings: read-out: GI; summary of the method: as §1
A549 = assay: Antiproliferative activity against human A549 cells assessed as cell growth inhibition at 100 uM by MTT assay relative to control; assay type: functional; settings: read-out: GI; summary of the method: as §1
PC-3 = assay: Antiproliferative activity against human PC-3 cells assessed as cell growth inhibition at 100 uM by MTT assay relative to control; assay type: functional; settings: read-out: GI; summary of the method: as §1
PANC-1 [3] = assay: Antiproliferative activity against human PANC-1 cells assessed as cell growth inhibition at 100 uM by MTT assay relative to control; assay type: functional; settings: read-out: GI; summary of the method: as §1
MCF7 [4] = assay: Antiproliferative activity against human MCF7 cells assessed as cell growth inhibition by MTT assay; assay type: functional, cell-based
Summary of the method: (§2)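 MTT antiproliferation readout. […] Mean ± SD from three independent experiments.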

HeLa [5] = assay: Antiproliferative activity against human HeLa cells assessed as cell growth inhibition by MTT assay; assay type: functional, cell-based; summary of the method: as §2
PANC-1 [6] = assay: Antiproliferative activity against human PANC-1 cells assessed as cell growth inhibition by MTT assay; assay type: functional, cell-based; summary of the method: as §2
K562 = assay: Antiproliferative activity against human K562 cells assessed as cell growth inhibition by MTT assay; assay type: functional, cell-based
Tubulin (Homo sapiens) = Tubulin (Homo sapiens) (UniProt P68371+Q9H4B7+P0DPH7+P68366+Q13509+Q71U36+P04350+Q3ZCM7+P07437+P68363+Q9BQE3+Q6PEY2+Q13885+Q9BVA1+Q9BUF5); assay: Inhibition of tubulin (unknown origin) polymerization at 10 uM measured every 1 min over 20 mins by fluorescence assay relative to control; assay type: protein-complex assay
Summary of the method: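 Tubulin in reaction buffer incubated at 37 °C with test agent at final 10 μM; control 1% DMSO. Polymerization followed at 340 nm, read every minute over 20 min. Run three times.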

Tubulin = assay: Inhibition of tubulin (unknown origin) polymerization measured every 1 min over 20 mins by fluorescence assay; assay type: protein-complex assay, Homo sapiens
Summary of the method: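 Tubulin polymerization at 37 °C in reaction buffer, followed at 340 nm each minute over 20 min; 1% DMSO control. IC50 given as mean of three independent experiments done in quadruplicate.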

IC50 (MCF7 [4]): 40.6 µM
IC50 (HeLa [5]): 52.2 µM
IC50 (PANC-1 [6]): 59.8 µM
IC50 (K562): 66 µM
inhibition (Tubulin (Homo sapiens)): 52%
IC50 (Tubulin): 9.4 µM
Compound: COc1ccc(C(=O)Cn2nc(-c3cc(OC)c(OC)c(OC)c3)nc2N)cc1
inhibition of growth at 100 µM (MCF7 [1]): 73%
inhibition of growth at 100 µM (HeLa [2]): 76%
inhibition of growth at 100 µM (A549): 21%
inhibition of growth at 100 µM (PC-3): 31%
inhibition of growth at 100 µM (PANC-1 [3]): 57%
